Our source for the Ki, Ratio Ki and Activity values is ChEMBL document CHEMBL1772952 (J Med Chem, 2011).

pKi: −log10 of the molar value. Active and inactive are the calls of the source. The rule behind the calls is not given here.

A word on the pKi: it is the Ki on a negative log10 scale, so that one unit is a factor of ten.

Assay [1] concerns the target Sodium-dependent serotonin transporter (Rattus norvegicus, UniProt P31652). Kind of assay: Inhibition of SERT in rat cerebral cortex assessed as [3H]serotonin accumulation. In kind it is tissue-based. The method, boiled down: (§1)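 Uptake of [3H]dopamine (DAT, rat striatum) or [3H]serotonin (SERT, rat cerebral cortex) was measured with at least five triplicate concentrations spaced around the IC50. IC50 came from nonlinear curve fitting and was converted to Ki by Cheng-Prusoff. Values are mean ± SEM of 3–8 independent experiments.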

For assay [2], the species on record is Rattus norvegicus. Kind of assay: Selectivity ratio of Ki for DAT in rat striatum to Ki for NET in rat cerebral cortex. The format is tissue-based. The method, boiled down:
(§2)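 Ratio of Ki values from [3H]substrate uptake inhibition: [3H]dopamine for DAT in rat striatum, and [3H]serotonin for SERT or [3H]norepinephrine for NET in rat cerebral cortex. Each Ki came from an IC50 fitted over at least five triplicate concentrations, converted by Cheng-Prusoff.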

The species entered for assay [3] is Rattus norvegicus. Kind of assay: Selectivity ratio of Ki for SERT in rat cerebral cortex to Ki for NET in rat cerebral cortex. In kind it is tissue-based. The method, boiled down: as §2
The species named for assay [4] is Rattus norvegicus. Kind of assay: Selectivity ratio of Ki for DAT in rat striatum to Ki for SERT in rat cerebral cortex. The format is tissue-based. The method, boiled down: as §2
Assay [5] addresses Sodium-dependent dopamine transporter (Rattus norvegicus, UniProt P23977). Kind of assay: Inhibition of DAT in rat striatum assessed as [3H]dopamine accumulation. The format is tissue-based. The method, boiled down:
as §1

Assay [6] is described as follows: Inhibition of NET in rat cerebral cortex assessed as [3H]norepinephrine accumulation. In kind it is tissue-based. The method, boiled down:
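Rat cerebral cortex tissue; uptake of [3H]norepinephrine via NET measured. At least five concentrations per compound, each in triplicate, spaced evenly around the IC50. IC50 obtained by nonlinear curve fitting, then converted to Ki by Cheng-Prusoff. Values are mean ± SEM of three to eight independent experiments.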

The test system of assay [7] is Rattus norvegicus. Kind of assay: Antidepressant activity in […] Sprague-Dawley rat assessed as reduction of immobility time at 15 mg/kg, ip administered 30 mins before test by forced swimming test. In kind it is functional, organism-based. Set-up: dose 15 mg/kg. The method, boiled down: (§3)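 Male Sprague-Dawley rats (200–225 g), drug-naive and used once. Forced swim test: 15 min pretest swim in a water-filled glass cylinder (depth 22 cm, 24–25 °C). Drug or vehicle (10% β-hydroxypropyl cyclodextrin) was given i.p. 15 min after the pretest and again before the 5 min test swim 24 h later. Immobility was scored from video by a blinded rater.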

The test system of assay [8] is Rattus norvegicus. Kind of assay: Antidepressant activity in […] Sprague-Dawley rat assessed as reduction of immobility time at 10 mg/kg, ip administered 1 hr before test by forced swimming test. In kind it is functional, organism-based. Also on record: dose 10 mg/kg. The method, boiled down:
as §3

Sodium-dependent dopamine transporter, sequence (P23977 whole entry): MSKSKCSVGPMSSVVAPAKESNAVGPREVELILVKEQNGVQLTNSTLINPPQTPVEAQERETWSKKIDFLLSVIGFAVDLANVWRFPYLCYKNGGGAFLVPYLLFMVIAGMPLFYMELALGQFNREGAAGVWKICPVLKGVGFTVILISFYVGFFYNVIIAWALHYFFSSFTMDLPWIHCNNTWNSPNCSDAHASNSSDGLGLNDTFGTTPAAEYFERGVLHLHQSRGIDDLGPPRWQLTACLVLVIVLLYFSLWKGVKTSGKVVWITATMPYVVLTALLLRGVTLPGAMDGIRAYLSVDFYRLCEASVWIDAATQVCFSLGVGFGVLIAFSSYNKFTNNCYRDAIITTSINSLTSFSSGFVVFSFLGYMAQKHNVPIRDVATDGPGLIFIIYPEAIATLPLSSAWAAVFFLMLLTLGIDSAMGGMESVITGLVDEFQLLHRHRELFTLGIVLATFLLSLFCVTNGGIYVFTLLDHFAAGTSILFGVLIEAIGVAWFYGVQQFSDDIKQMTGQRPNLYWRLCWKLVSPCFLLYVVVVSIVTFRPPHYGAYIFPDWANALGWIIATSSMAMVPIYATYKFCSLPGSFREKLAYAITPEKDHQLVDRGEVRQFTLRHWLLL
Sodium-dependent serotonin transporter, sequence (P31652 whole entry): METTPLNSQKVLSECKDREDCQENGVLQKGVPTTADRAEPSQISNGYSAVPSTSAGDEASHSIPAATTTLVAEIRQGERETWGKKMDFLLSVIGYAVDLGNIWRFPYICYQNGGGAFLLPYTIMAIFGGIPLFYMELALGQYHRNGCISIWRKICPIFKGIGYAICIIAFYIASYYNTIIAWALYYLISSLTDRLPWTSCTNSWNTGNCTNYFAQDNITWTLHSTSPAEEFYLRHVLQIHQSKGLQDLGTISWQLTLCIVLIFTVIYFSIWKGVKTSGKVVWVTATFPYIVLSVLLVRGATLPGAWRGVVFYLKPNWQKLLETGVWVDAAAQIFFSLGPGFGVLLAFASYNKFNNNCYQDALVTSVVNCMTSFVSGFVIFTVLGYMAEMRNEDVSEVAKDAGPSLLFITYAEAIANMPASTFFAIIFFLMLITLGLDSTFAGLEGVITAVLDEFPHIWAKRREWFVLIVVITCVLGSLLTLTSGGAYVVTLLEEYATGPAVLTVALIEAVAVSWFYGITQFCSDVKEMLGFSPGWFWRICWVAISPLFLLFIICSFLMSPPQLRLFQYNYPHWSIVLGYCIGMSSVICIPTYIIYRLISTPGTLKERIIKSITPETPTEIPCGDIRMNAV

As to `COc1cccc([C@H](O)CN[C@H]2CC[C@@H](C(c3ccccc3)c3ccccc3)OC2)c1`, the pKi in assay [1] is 6.19; in assay [5], 6.86; in assay [6], 6.52. Besides, the results for the Ratio Ki in the assay listed under Rattus norvegicus [2], in the assay filed under Rattus norvegicus [3] and in the assay listed under Rattus norvegicus [4] were 0.46, 2.16 and 0.21, respectively.

Take `c1ccc(C(c2ccccc2)[C@@H]2CC[C@H](NCc3ccncc3)CO2)cc1`: the pKi is 6.05 in assay [1], 7.55 in assay [5] and 6.34 in assay [6]. Also, the results for the Ratio Ki in the assay filed under Rattus norvegicus [2], in the assay filed under Rattus norvegicus [3] and in the assay filed under Rattus norvegicus [4] were 0.06, 1.92 and 0.03, respectively.

With `c1ccc(C(c2ccccc2)[C@@H]2CC[C@H](NCc3ccc[nH]3)CO2)cc1`, the pKi in assay [1] is 6.85; in assay [5], 7.36; in assay [6], 7.40. Also, the Ratio Ki in the assay listed under Rattus norvegicus [2] is 1.09; in the assay filed under Rattus norvegicus [3], 3.56; in the assay filed under Rattus norvegicus [4], 0.31.

Take `O[C@H](CN[C@H]1CC[C@@H](C(c2ccccc2)c2ccccc2)OC1)c1ccc(F)cc1`: the figures for the pKi in assay [1], in assay [5] and in assay [6] were 6.08, 6.97 and 6.65, respectively. Moreover, the Ratio Ki in the assay listed under Rattus norvegicus [2] stood at 0.48; in the assay listed under Rattus norvegicus [3], 3.72; in the assay listed under Rattus norvegicus [4] it was 0.13.

Regarding `COc1cccc([C@@H](O)CN[C@H]2CC[C@@H](C(c3ccccc3)c3ccccc3)OC2)c1`, the pKi in assay [1] was 5.96; in assay [5], 6.90; in assay [6], 6.37. The Ratio Ki in the assay filed under Rattus norvegicus [2] was 0.29; in the assay filed under Rattus norvegicus [3], 2.55; in the assay filed under Rattus norvegicus [4], 0.11.

In the case of `COc1ccc(CN[C@H]2CC[C@@H](C(c3ccccc3)c3ccccc3)OC2)cc1`, the pKi was 7.80 in assay [5] and 7.53 in assay [6].

With `c1ccc(C(c2ccccc2)[C@@H]2CC[C@H](NCc3cccc4ccccc34)CO2)cc1`, the figures for the pKi in assay [1], in assay [5] and in assay [6] were 7.05, 6.33 and 6.63, respectively. Besides, the Ratio Ki in the assay filed under Rattus norvegicus [2] is 2.04; in the assay filed under Rattus norvegicus [3], 0.38; in the assay listed under Rattus norvegicus [4] it was 5.33.

For the compound `CN(C)CCCN1c2ccccc2CCc2ccccc21`, in the assay on Rattus norvegicus [7], the outcome was Active.

As to `Oc1ccc(CN[C@H]2CC[C@@H](C(c3ccccc3)c3ccccc3)OC2)cc1`, the pKi was 7.54 in assay [1] and 7.38 in assay [5].

For the compound `Oc1ccccc1CN[C@H]1CC[C@@H](C(c2ccccc2)c2ccccc2)OC1`, the pKi in assay [1] was 6.36; in assay [5] it was 6.70; in assay [6] it was 6.80. Besides, the Ratio Ki in the assay filed under Rattus norvegicus [2] is 1.25; in the assay listed under Rattus norvegicus [3], 2.75; in the assay filed under Rattus norvegicus [4], 0.45.

For the compound `O[C@H](CN[C@H]1CC[C@@H](C(c2ccccc2)c2ccccc2)OC1)c1ccccc1`, the figures for the pKi in assay [1], in assay [5] and in assay [6] were 6.10, 7.27 and 6.53, respectively. The figures for the Ratio Ki in the assay listed under Rattus norvegicus [2], in the assay filed under Rattus norvegicus [3] and in the assay filed under Rattus norvegicus [4] were 0.18, 2.67 and 0.07, respectively.

Consider `O[C@@H](CN[C@H]1CC[C@@H](C(c2ccccc2)c2ccccc2)OC1)c1ccc(F)cc1`, for which the pKi in assay [1] is 5.94; in assay [5], 7.14; in assay [6], 6.26. In addition, the Ratio Ki was determined as 0.13 in the assay filed under Rattus norvegicus [2], 2.09 in the assay listed under Rattus norvegicus [3] and 0.06 in the assay listed under Rattus norvegicus [4].

On to `O[C@@H]1C[C@@H](C(c2ccccc2)c2ccccc2)OC[C@H]1NCc1ccc2[nH]ccc2c1` (single isomer, unassigned), for which the pKi in assay [5] was 7.07.

For `Oc1cccc(CN[C@H]2CC[C@@H](C(c3ccccc3)c3ccccc3)OC2)c1`, the pKi was 7.40 in assay [1], 7.50 in assay [5] and 7.41 in assay [6]. Besides, the Ratio Ki in the assay filed under Rattus norvegicus [2] is 0.81; in the assay filed under Rattus norvegicus [3] it was 1.04; in the assay listed under Rattus norvegicus [4] it was 0.78. Further, the result in the assay with Rattus norvegicus [8] was Active.

Consider `c1ccc(C(c2ccccc2)[C@@H]2CC[C@H](NCc3cccnc3)CO2)cc1`, for which the results for the pKi in assay [1], in assay [5] and in assay [6] were 6.82, 6.84 and 6.45, respectively. Besides, the values for the Ratio Ki in the assay listed under Rattus norvegicus [2], in the assay listed under Rattus norvegicus [3] and in the assay filed under Rattus norvegicus [4] were 0.41, 0.43 and 0.95, respectively.

Consider `O[C@@H](CN[C@H]1CC[C@@H](C(c2ccccc2)c2ccccc2)OC1)c1ccccc1`, for which the values for the pKi in assay [1], in assay [5] and in assay [6] were 6.03, 6.84 and 6.79, respectively. In addition, the Ratio Ki came to 0.9 in the assay listed under Rattus norvegicus [2], 5.78 in the assay filed under Rattus norvegicus [3] and 0.15 in the assay listed under Rattus norvegicus [4].

For `c1ccc(C(c2ccccc2)[C@@H]2CC[C@H](NCc3ccco3)CO2)cc1`, the values for the pKi in assay [1], in assay [5] and in assay [6] were 6.94, 6.96 and 7.22, respectively. Besides, the Ratio Ki in the assay filed under Rattus norvegicus [2] was 1.84; in the assay listed under Rattus norvegicus [3] it was 1.92; in the assay listed under Rattus norvegicus [4], 0.96.

For the compound `c1ccc(C(c2ccccc2)[C@@H]2CC[C@H](NCc3ccccn3)CO2)cc1`, the pKi is 6.32 in assay [1] and 6.68 in assay [5]. The values for the Ratio Ki in the assay filed under Rattus norvegicus [2], in the assay filed under Rattus norvegicus [3] and in the assay filed under Rattus norvegicus [4] were 0.41, 0.96 and 0.43, respectively.

As to `c1ccc(C(c2ccccc2)[C@@H]2CC[C@H](NCc3cccs3)CO2)cc1`, the pKi in assay [1] is 6.73; in assay [5], 7.38; in assay [6], 7.33. For the same compound, the Ratio Ki is 0.88 in the assay listed under Rattus norvegicus [2], 3.94 in the assay filed under Rattus norvegicus [3] and 0.22 in the assay listed under Rattus norvegicus [4].
